UBC13 polyUb – human UBC13 polyubiquitination inhibition; P61088; UBC13 polyubiquitin chain formation, TR-FRET; inhibition, % at 20 µM; actives 0.47% (n = 330,000); AID 485273; in the data active = inhibition above about 45%, passing the limit was not always enough
MEKK2wt PB1 HTS – raises or lowers MEK5 binding to wildtype human MEKK2 PB1 domain. bead flow cytometry, Alexa488-MEK5 binding to MEKK2 WT; actives lie on both sides. binding response (% of control), % at 10 µM. actives 1.1% (n = 290,000). AID 1531; in the data active = binding response below about 67% or above about 130%
PREPL inhibitor – human PREPL enzyme inhibition | actives 0.68% (n = 320,000) | recombinant PREPL, fluorescence polarization activity-based probe | inhibition, % at 5.96 µM | Q4J6C6; in the data active = inhibition above about 43%
Apaf1 inhib – blocks human Apaf-1 apoptosome activity; actives 0.71% (n = 330,000); O14727; inhibition, % at 20 µM; reconstituted apoptosome caspase-3 activity, DEVD-Rh110 fluorescence; active = inhibition of at least 40% at 20 µM
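System – cell-free apoptosome with Apaf-1, procaspase-3 and caspase-9 · Buffer or medium – pH 7.5 Hepes buffer with CHAPS, BSA, DTT · Also added – cytochrome c with DEVD-Rh110 · Times – 30 min compound preincubation, 50 min activation, room temperature · Technique – Rh110 fluorescence intensity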
MEKK3 PB1 HTS – modulators (inhibitors or enhancers) of MEK5 binding to human MEKK3 PB1 domain | bead-based flow cytometry, Alexa488-MEK5 binding to MEKK3; actives lie on both sides; 0 = blocked by unlabeled MEK5, 100 = vehicle | binding response (% of control), % at 10 µM | AID 1529 | actives 1.4% (n = 290,000) | Q99759;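 active = binding response more than 3 SD above or below the average of its plate-row segment, actives on both sides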;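 also: Alexa488 bead fluorescence after subtracting the streptavidin-only scavenger bead signal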
MEKK2mut PB1 HTS – signal of MEK5 binding to mutant human MEKK2 PB1 domain; percent response, % at 10 µM; actives 0.35% (n = 290,000); AID 1530; bead flow cytometry, Alexa488-MEK5 binding to MEKK2 mutant; in the data active = percent response above about 24%, passing the limit was not always enough
Apaf-1 inh conf – confirmation of Apaf-1 inhibitors | shares compounds with Apaf1 inhib | reconstituted apoptosome, caspase-3 DEVD-Rh110 fluorescence | inhibition, % at 20 µM | actives 25% (n = 1,800);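 active = mean inhibition of at least 40% at 20 µM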
Rh110 quench – Rh110 signal interference in Apaf-1 inhibitor counter-screen; Rh110 fluorescence interference, quenched caspase reaction; 1,800 tested, under 10 active; shares compounds with Apaf1 inhib; activation (fluorescence interference), % at 20 µM;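 active = signal rise of 40% or more at 20 µM, treated as a fluorescence artifact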
Apaf1 inh interf – shows fluorescence interference in the Apaf-1 inhibitor assay format; shares compounds with Apaf1 inhib; fluorescence interference counterscreen, Apaf-1 assay format; IC50, µM; 460 tested, under 10 active; AID 588538; call rule not given here
Of the large screens only hits and unclear results are named; the others gave an inactive call (follow-up assays come after a bar, where shown). A selection: hits, their analogues and other compounds. The true share with any hit is near 3.1%.

O=c1cc(-c2cccc([N+](=O)[O-])c2)[nH][nH]1	Apaf1 inhib 68 | Apaf-1 inh conf inactive | Rh110 quench inactive
O=C(Nc1cccnc1)c1ccc(CN2CCc3ccccc3C2)cc1	none
O=S(=O)(c1ccccc1)N1CCN(C(=S)Nc2ccccc2)CC1	none (no result: PREPL inhibitor)
CCCC(=O)NCc1ccc2c(c1)cc(C)n2C	none
CC1CC(C)CN(C(=O)COC(=O)COc2ccc(C#N)cc2)C1 (centres undefined)	none (no result: MEKK2wt PB1 HTS, MEKK3 PB1 HTS, MEKK2mut PB1 HTS)
COCCCNC(=O)c1ccc2c3c(onc13)-c1ccccc1C2=O	Apaf1 inhib 80 | Apaf-1 inh conf 74 | Rh110 quench inactive | Apaf1 inh interf inactive
Nc1c(C(=O)N/N=C/c2ccc(Cl)cc2)cnn1-c1ccccc1	none
COc1cc2c(cc1OC)C1=C(C#N)CCC(=O)N1CC2	Apaf1 inhib 50 | Apaf-1 inh conf inactive | Rh110 quench inactive
COc1cc(C(C(=O)NC2CCCC2)N(C(=O)c2snc(C(N)=O)c2N)c2ccccc2)cc(OC)c1OC (centres undefined)	none
Cc1ccc(NC(=O)CN(C)C(=O)c2n[nH]c(=O)c3ccccc23)cc1	none
Cc1cc2nn(-c3ccc(Cl)cc3)nc2cc1N	Apaf1 inhib 49 | Apaf-1 inh conf inactive | Rh110 quench inactive
O=C(Cc1cccc(C(F)(F)F)c1)OCC(=O)N1CCN(S(=O)(=O)c2ccc(Cl)cc2)CC1	Apaf1 inhib 51 (no result: MEKK2wt PB1 HTS, MEKK3 PB1 HTS, MEKK2mut PB1 HTS) | Apaf-1 inh conf inactive | Rh110 quench inactive
C/C=C1\COC(C(=O)NCc2ccccc2)(C(F)(F)F)C=C1C=C(C)C (centres undefined)	none
CC1(OC(=O)c2ccc(Cl)nc2)C(=O)C=C2C=C3CCCN3C=C2C1=O (centres undefined)	Apaf1 inhib 44 | Apaf-1 inh conf inactive | Rh110 quench inactive
COc1cc(O)c(NC(C)=O)c2nonc12	Apaf1 inhib 87 | Apaf-1 inh conf inactive | Rh110 quench inactive
O=C(Nc1ccccc1)C1CCOC1=O (centres undefined)	none (no result: MEKK2wt PB1 HTS, MEKK3 PB1 HTS, MEKK2mut PB1 HTS)
CCN(CC)c1ccc2c(C)c(Cl)c(=O)oc2c1	none
Cn1c(=O)c2[nH]c(=O)cnc2n(C)c1=S	Apaf1 inhib 56 | Apaf-1 inh conf inactive | Rh110 quench inactive
C=CCNc1nc(N2CCCCC2)c(C#N)c2c1CN(Cc1ccccc1)CC2	none
CCOC(=O)C1CCCN(C(=O)c2ccc(S(=O)(=O)Nc3ccccc3OC)cc2)C1 (centres undefined)	none (no result: MEKK2wt PB1 HTS, MEKK3 PB1 HTS, MEKK2mut PB1 HTS)
O=C(CN(Cc1ccccc1)C(=O)CCC(=O)Nc1nccs1)NCC1CCCO1 (centres undefined)	none
Cc1ccc(C)c(NC(=O)CN(C)C(=O)c2cccc(S(=O)(=O)N3CCN(Cc4ccccc4)CC3)c2)c1	Apaf1 inhib 41 | Apaf-1 inh conf inactive | Rh110 quench inactive
CN(C)CCNC(=O)C(=O)NCC1OCCN1S(=O)(=O)c1cc(F)ccc1F (centres undefined)	Apaf1 inhib 47 | Apaf-1 inh conf inactive | Rh110 quench inactive
COCCNC(=O)CN1C(=O)NC2(CCOc3ccccc32)C1=O (centres undefined)	Apaf1 inhib 46 | Apaf-1 inh conf inactive | Rh110 quench inactive
c1ccc(Nc2nnc(-c3cccnc3)s2)cc1	none
CCOC(=O)c1c(C)c2c(=O)[nH]cnc2n1-c1ccccc1	Apaf1 inhib 58 | Apaf-1 inh conf inactive | Rh110 quench inactive
Cc1cccc(NC(=O)CN(CC2CCCO2)C(=O)c2ccc(S(C)(=O)=O)cc2)c1C (centres undefined)	none (no result: MEKK2wt PB1 HTS, PREPL inhibitor, MEKK3 PB1 HTS, MEKK2mut PB1 HTS)
Cc1ccc(OCC(=O)Nc2ccc(N3CCN(C(=O)c4ccc(C)cc4)CC3)cc2)cc1	none

Screening data deposited in PubChem by several laboratories.
